AI-2 QS mod: modulators of Vibrio harveyi AI-2 quorum sensing system. AID 2094. 0.4% of 300,000 active. activity change, % at 7.5 µM. Vibrio harveyi JMH597 AI-2 luminescence/OD600 ratio, 9 h; stronger effect = lower value; strain lacks LuxN and CqsS sensors; 0 = neutral-control median; in the data active = activity change below about -75%, passing the limit was not always enough; inconclusive = no clear call, values can overlap the other calls;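 also: luminescence divided by OD600 gain over 9 h not by final OD600 alone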
HSF1 activator: increases HSF-1 driven luciferase reporter signal; NIH3T3-HGL HSF-1 luciferase reporter, MG132, 8 h; 100% = twice DMSO control signal; activation, % at 9 µM; 1.7% of 300,000 active; AID 504408;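 active = mean replicate activation of at least 50% with a set share of replicates each reaching 50%; inconclusive = only one of those two conditions met; inactive = mean below 50% and too few replicates reaching it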;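 also: 0% = median of the neutral control wells and 100% = twice that signal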
PHOSPHO1 block: PHOSPHO1 (human) inhibition; inhibition, % at 13.3 µM; recombinant PHOSPHO1, absorbance phosphatase assay; 1.1% of 290,000 active; in the data active = inhibition above about 60%
Target sequence (Q8TCT1 whole entry, looked up): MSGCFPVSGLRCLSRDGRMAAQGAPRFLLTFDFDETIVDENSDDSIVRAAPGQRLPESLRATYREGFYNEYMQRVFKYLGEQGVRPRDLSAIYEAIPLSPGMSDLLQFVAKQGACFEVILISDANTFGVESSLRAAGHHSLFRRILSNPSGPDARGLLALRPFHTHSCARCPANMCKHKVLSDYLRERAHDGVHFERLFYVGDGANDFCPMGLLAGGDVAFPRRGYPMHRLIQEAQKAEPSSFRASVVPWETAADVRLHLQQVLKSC
core dimer inh: HCV core protein dimerization inhibition | inhibition, % at 5 µM | 0.33% of 300,000 active | TR-FRET GST/Flag-core106 dimerization, 1536-well;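 active = inhibition above the mean of all tested compounds plus 3 SD, set per screening campaign, cut at about 45% in these data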
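Assay system: tagged HCV core106 pair (GST and Flag); medium: KF-containing HEPES buffer, pH 7.45, DTT, CHAPS, BSA; also added: Eu donor and XL665 acceptor anti-tag antibodies; dosing: 5 µM single dose; timing: compound-protein-antibody incubation 4 h at 22.5 °C; signal: TR-FRET 671 and 617 nm emission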
HSF1 inh: HSF1 inhibition; NIH3T3-HGL HSE-luciferase, MG132-induced, luminescence 8 h; stronger effect = lower value; activity change, negative = inhibition, % at 7.5 µM (by protocol); 0.77% of 300,000 active; AID 2098;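 active = more than half of replicate wells show activity change below -50%, luminescence cut by over half; inconclusive = some wells, but at most half, below -50%; inactive = no replicate well below -50%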;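 also: luciferase reports HSF-1 transcriptional activity via heat shock element; 0% = median of DMSO wells and -100% = zero luminescence signal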
ALR inh: inhibitors of human sulfhydryl oxidase ALR. 3.8% of 290,000 active. P55789. inhibition, % (test concentration not listed). purified ALR, DTT oxidation, H2O2 HRP-luminol luminescence. AID 485317;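 active = mean replicate inhibition above about 79%, with every replicate also reaching it, limit read from the data; inconclusive = only one of the two criteria met; inactive = mean below limit and not every replicate reaching it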
Target sequence (P55789 whole entry, looked up): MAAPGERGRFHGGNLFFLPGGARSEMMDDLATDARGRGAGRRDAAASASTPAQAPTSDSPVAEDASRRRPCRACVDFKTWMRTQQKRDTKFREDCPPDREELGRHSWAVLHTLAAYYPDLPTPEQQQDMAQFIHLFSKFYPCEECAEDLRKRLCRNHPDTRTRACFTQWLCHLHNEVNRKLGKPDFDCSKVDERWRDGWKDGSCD
The depositor's hits bear a star; ? = inconclusive; · = not tested or not shown; ! = not active in a repeat. Shown are actives, neighbours in structure and some others; about 6.8% of the full set was active somewhere.

SMILES | AI-2 QS mod | HSF1 activator | PHOSPHO1 block | core dimer inh | HSF1 inh | ALR inh
COc1ccccc1NCCC(=O)O | 10 | -12 | 33 | -2 | 0 | ·
Cn1ccnc1SCC(=O)Nc1ccc2c(c1)COC2=O | 6 | 3 | -7 | 18 | -1 | 99*
Nc1cc(C(=O)O)ccc1Nc1ccc(F)c(F)c1 | · | · | 6 | -6 | · | 97*
CC1CCN(C(=S)Nc2ccc(F)cc2)CC1 | 33 | 17 | -3 | 3 | 18 | -5
Cc1ccccc1NC(=O)c1ccc2c(c1)N(C)CCS2 | 23 | 38 | 33 | -9 | 19 | 98*
COc1ccc(NC(=O)c2cccc(-c3ccc(O)cc3)c2)cn1 | · | 42 | 31 | 0 | 15 | ?
O=c1[nH]c(CSc2ncc(C(F)(F)F)cc2Cl)nc2ccccc12 | 13 | 63* | -3 | 7 | 38 | 12
COc1cc2c(=O)n(CCCN3CCOCC3)c(=S)[nH]c2c(OC)c1OC | 27 | 3 | 41 | -5 | 2 | 95*
CCN(CC)c1ccc(NC(=O)CN2CCN(CC(=O)Nc3ccc(F)cc3)CC2)cc1 | · | · | -31 | -10 | · | 98*
CCC(C)C(=O)Nc1ccc(OC)cc1[N+](=O)[O-] (configuration not stated) | 8 | -6 | -1 | -1 | -2 | -7
COc1ccc(N2CCN(C(=O)CCC(=O)NNc3nc4ccccc4c4nc(C)nn34)CC2)cc1 | 5 | 10 | 4 | -21 | 7 | 99*
c1ccc(Nc2cccc(Nc3ccccc3)c2)cc1 | -1 | 40 | -3 | -12 | 31 | 98*
COc1cc(NS(=O)(=O)c2ccc(Cl)cc2)c(C(=O)O)cc1OC | 62 | -13 | -5 | 1 | 2 | -20
Cn1nnnc1SCC(=O)Nc1ccc2c(c1)OCCO2 | 7 | 10 | 25 | -2 | 19 | -12
CCC1(C)Cc2c(sc3c2c(=O)n(-c2ccccc2)c(=O)n3C)CO1 (configuration not stated) | · | · | 77* | 0 | · | -21
Cc1ccc(S(=O)(=O)N2CCN(CCOc3c(Cl)cccc3Cl)CC2)cc1C | · | · | · | · | · | -8
COc1ccc(NC(=O)c2cc(S(=O)(=O)N3CCCC3)oc2C)cc1 | 11 | 30 | 7 | 2 | -2 | 3
O=C(O)CCc1[nH]c2ccccc2c1Sc1ccccc1 | -7 | 9 | 44 | 2 | -7 | 99*
CCC(Oc1ccccc1)C(=O)OCC(=O)N(CC)c1c(N)n(Cc2ccccc2)c(=O)[nH]c1=O (configuration not stated) | 20 | -3 | · | 5 | -1 | ·
COC(=O)C(C)(C)ONC(=O)Nc1ccc([N+](=O)[O-])cc1 | 0 | 7 | 61* | -5 | -3 | 0
Oc1ccc(/C(Cc2ccccn2)=N\Nc2ccccc2)c(O)c1 | 6 | 13 | -5 | -17 | 9 | 99*
CC1CCCCN1C(=O)C1CCN(c2nc(-c3ccccc3)nc3c2CCC3)CC1 (configuration not stated) | 16 | -3 | -115 | 16 | 0 | -7
CCOc1ccc(S(=O)(=O)NCCC(=O)OC(C)C(=O)N2CCc3ccccc32)cc1 (configuration not stated) | 2 | 56* | 38 | 8 | 15 | -6
Cc1ccc(CNC(=O)CC2Nc3c4ccccc4nc(=S)n3C2=O)cc1 (configuration not stated) | -1 | -4 | -24 | 13 | -1 | 18
CC(C)(C)c1ccc(C(=O)c2cn[nH]c2-c2ccccc2O)cc1 | -92* | 24 | 39 | -9 | 22 | 21
SMILES | AI-2 QS mod | HSF1 activator | PHOSPHO1 block | core dimer inh | HSF1 inh | ALR inh
COCCN=c1scc(C)n1/N=C/C1CC2C=CC1C2 (configuration not stated) | 7 | -9 | 15 | -8 | -9 | 10
CCOC(=O)c1cc2c(c(CSc3nc4ccccc4c(=O)n3Cc3ccco3)c1)OCOC2 | 10 | 58* | -1 | 8 | 17 | 5
O=C(N/N=C/c1ccc(O)cc1)NC12CC3CC(CC(C3)C1)C2 | 16 | -1 | 24 | -1 | -4 | 93*
C=CCn1c(CCn2c3ccccc3c3ccccc32)n[nH]c1=S | 4 | 4 | 8 | -4 | -6 | 41
CCOC(=O)c1c(NC(=O)CSc2nc3ccccc3s2)sc(C)c1C | 32 | 12 | 26 | 1 | 14 | 98*
CCc1cc2c3c(c(=O)oc2cc1OCC(=O)OC)CCCC3 | 18 | 9 | 46 | 17 | -7 | ·
Nc1ccc(S(=O)(=O)N2CCCC2)cc1Cl | 8 | -13 | 16 | -2 | -1 | 21
COc1ccc(/C=C/C(=O)N(C(C)C)C(C)C)cc1Br | 8 | 99* | -3 | 2 | 55 | -1
O=[N+]([O-])c1ccc(N/N=C/c2cn(Cc3ccc(F)cc3)c3ccccc23)nc1 | 29 | 11 | -31 | -4 | 10 | ·
CC(CCc1ccccc1)NC(=O)CN1CCN(Cc2ccccc2)C1=O (configuration not stated) | 9 | 5 | 13 | -1 | -1 | -4
Cc1c(Nc2nc(-c3ccc(Cl)cc3)cs2)c(=O)n(-c2ccccc2)n1C | -86* | 17 | -16 | 0 | 21 | 35
N#CC1(NC(=O)CN2C(=O)NC(Cc3c[nH]c4ccccc34)C2=O)CCCCC1 (configuration not stated) | · | · | · | · | · | 6
Cc1c(Cl)cccc1NC(=O)Nc1cnccn1 | 35 | -72 | 46 | -9 | -64* | 1
Oc1c(CN2CCc3ccccc3C2)cc(Cl)c2cccnc12 | -89* | -46 | 30 | 4 | -36 | -55
S=C(NCC1CCCO1)N1CCN(c2cccc(Cl)c2)CC1 (configuration not stated) | 8 | 3 | -23 | 1 | -3 | 3
COc1cc(/C=N/NC(=O)c2ccncc2)ccc1Oc1ccc([N+](=O)[O-])cn1 | 2 | -5 | -11 | -1 | 0 | -3
COC(=O)c1cc(=O)n(Cc2ccc3c(c2)OCO3)c(=Nc2ccc(F)cc2)s1 | 9 | -5 | -16 | 11 | -9 | -12
CCOC(=O)c1cnn(-c2ccccc2)c1-c1ccccc1 | -3 | 8 | 11 | 1 | 2 | -3
COc1cc(/C=C2\Oc3cc(O)ccc3C2=O)ccc1O | 83 | 14 | 13 | -17 | 17 | 97*
[O-]/C(=C(\C(=S)NCc1ccco1)[n+]1ccccc1)c1ccccc1Br | 14 | 5 | 38 | 20 | 4 | -26
CCOC(=O)Nc1ccc2c(c1)Sc1ccccc1N2C(=O)CCN1CCOCC1 | 6 | 63* | 8 | -7 | 22 | 9
O=C1CC(C(=O)N2CCN(S(=O)(=O)c3cccc(F)c3)CC2)CN1Cc1ccccc1Cl (configuration not stated) | 18 | -11 | · | -1 | -5 | 0
CC(=O)c1cccc(NC(=O)COC(=O)C2=COCCO2)c1 | -4 | -3 | 68* | 12 | -5 | -2
Cc1noc(NS(=O)(=O)c2ccc(NC(=O)CSc3ncccn3)cc2)c1C | 15 | -2 | 6 | -1 | 0 | 98*

Assay outcomes (PubChem BioAssay)
